Converted amounts (≈) assume the structure as drawn.
Key:
Pasteurella multocida = assay: Antimicrobial activity against Pasteurella multocida subsp. multocida ATCC 43137 after 24 hrs by serial dilution method; format: functional; conditions: ATCC 43137, 24 h
Summary of the method: (§1)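 Serial broth dilution in 96-well microtiter plates. Compounds and controls are dissolved in DMSO as stock. Bacteria are grown overnight at 37 °C, then diluted to 10^6 cfu/mL. E. coli and S. aureus are grown in Luria–Bertani broth. P. multocida and E. rhusiopathiae are grown in trypticase soy broth with 10% calf serum. Plates are incubated at 37 °C for 24 h and read at 630 nm.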

Escherichia coli = assay: Antimicrobial activity against Escherichia coli ATCC 25922 after 24 hrs by serial dilution method; format: functional; conditions: ATCC 25922, 24 h; summary of the method: as §1
SGC-7901 = assay: Cytotoxicity against human SGC7901 cells after 6 days by MTT assay; format: functional, cell-based; conditions: SGC-7901, 144 h
Summary of the method: (§2)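 HepG-2 and SGC7901 cells; growth inhibition read by MTT method, with 5-fluorouracil as positive control.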

OS-RC-2 = assay: Cytotoxicity against human OS-RC2 cells after 72 hrs by CCK8 assay; format: functional, cell-based; conditions: OS-RC-2, 72 h
Summary of the method: (§3)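 Renal cancer lines ACHN, 786-O and OS-RC-2; cell viability read by CCK-8 assay, with sorafenib as positive control.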

Staphylococcus aureus = assay: Antimicrobial activity against Staphylococcus aureus subsp. aureus Rosenbach ATCC 25923 after 24 hrs by serial dilution method; format: functional; conditions: Rosenbach ATCC 25923, 24 h; summary of the method: as §1
HepG2 = assay: Cytotoxicity against human HepG2 cells after 6 days by MTT assay; format: functional, cell-based; conditions: HepG2, 144 h; summary of the method: as §2
ACHN = assay: Cytotoxicity against human ACHN cells after 72 hrs by CCK8 assay; format: functional, cell-based; summary of the method: as §3
786-0 = assay: Cytotoxicity against human 786-O cells after 72 hrs by CCK8 assay; format: functional, cell-based; conditions: 786-0, 72 h; summary of the method: as §3
[1] = system: Erysipelothrix rhusiopathiae; assay: Antimicrobial activity against Erysipelothrix rhusiopathiae ATCC 19414 after 24 hrs by serial dilution method; format: functional; conditions: ATCC 19414, 24 h; summary of the method: as §1

Row | MIC (Pasteurella multocida) | MIC (Escherichia coli) | MIC (Staphylococcus aureus) | MIC [1] | Structure (SMILES) | IC50 (SGC-7901) | IC50 (OS-RC-2) | IC50 (HepG2) | IC50 (ACHN) | IC50 (786-0)
1 | > 100 µg/mL | > 100 µg/mL | > 100 µg/mL | > 100 µg/mL | CC[C@@H]1OC(=O)c2cc(O)ccc21 | > 50 µM | > 50 µM | > 50 µM | > 50 µM | > 50 µM
2 | 13 µg/mL (≈ 38.9 µM) | – | 13 µg/mL (≈ 38.9 µM) | 13 µg/mL (≈ 38.9 µM) | CC1(C)S[C@@H]2[C@H](NC(=O)Cc3ccccc3)C(=O)N2[C@H]1C(=O)O [PENICILLIN G] | – | – | – | – | –
3 | – | – | – | – | CNC(=O)c1cc(Oc2ccc(NC(=O)Nc3ccc(Cl)c(C(F)(F)F)c3)cc2)ccn1 [SORAFENIB] | – | 15 µM | – | 3.5 µM | 5.3 µM
